The values below come from ChEMBL document CHEMBL2046381, “Defining the mechanism of action and enzymatic selectivity of psammaplin A against its epigenetic targets” (J Med Chem, 2012).

The target of assay [1] is T1, Protein deacetylase HDAC6 (Homo sapiens, UniProt Q9UBN7).
T1 sequence (Q9UBN7 whole entry): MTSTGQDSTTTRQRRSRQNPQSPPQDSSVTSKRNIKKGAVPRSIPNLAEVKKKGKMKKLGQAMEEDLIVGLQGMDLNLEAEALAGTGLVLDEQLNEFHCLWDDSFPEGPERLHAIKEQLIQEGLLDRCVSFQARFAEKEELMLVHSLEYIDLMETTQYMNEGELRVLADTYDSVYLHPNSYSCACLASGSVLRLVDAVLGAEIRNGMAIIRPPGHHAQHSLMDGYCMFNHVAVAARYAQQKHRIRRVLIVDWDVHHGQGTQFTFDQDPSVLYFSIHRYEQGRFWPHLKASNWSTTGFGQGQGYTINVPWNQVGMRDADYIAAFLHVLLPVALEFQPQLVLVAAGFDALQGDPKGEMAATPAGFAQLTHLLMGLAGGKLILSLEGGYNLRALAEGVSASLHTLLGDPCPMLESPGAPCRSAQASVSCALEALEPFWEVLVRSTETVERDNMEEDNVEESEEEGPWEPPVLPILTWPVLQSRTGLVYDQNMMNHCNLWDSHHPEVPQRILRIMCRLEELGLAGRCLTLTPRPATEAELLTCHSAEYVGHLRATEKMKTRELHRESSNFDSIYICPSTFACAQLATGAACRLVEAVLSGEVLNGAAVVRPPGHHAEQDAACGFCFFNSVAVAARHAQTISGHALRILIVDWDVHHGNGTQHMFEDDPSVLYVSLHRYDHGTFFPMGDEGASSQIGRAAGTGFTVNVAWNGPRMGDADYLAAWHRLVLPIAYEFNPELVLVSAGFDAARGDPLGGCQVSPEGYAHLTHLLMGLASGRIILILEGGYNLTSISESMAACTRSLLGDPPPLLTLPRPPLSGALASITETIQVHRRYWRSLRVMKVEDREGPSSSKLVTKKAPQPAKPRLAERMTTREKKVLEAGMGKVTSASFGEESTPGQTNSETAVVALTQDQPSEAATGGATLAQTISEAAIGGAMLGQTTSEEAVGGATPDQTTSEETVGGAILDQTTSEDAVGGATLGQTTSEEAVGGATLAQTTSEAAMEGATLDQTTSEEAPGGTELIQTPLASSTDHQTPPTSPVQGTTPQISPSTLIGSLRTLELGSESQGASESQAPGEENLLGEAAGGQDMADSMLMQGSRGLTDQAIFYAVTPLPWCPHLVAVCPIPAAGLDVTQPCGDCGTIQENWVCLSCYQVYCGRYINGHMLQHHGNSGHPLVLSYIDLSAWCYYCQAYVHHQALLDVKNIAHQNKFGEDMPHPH
Briefly: Inhibition of human recombinant HDAC6 using Boc-lys(Ac)-AMC as substrate preincubated for 20 mins with substrate measured after 60 mins by fluorescence analysis.

Assay [2] deals with MCF7. Briefly: Growth inhibition of human MCF7 cells after 96 hrs by sulphorhodamine B assay. It counts as functional. The note with it: MCF7, 96 h. In short, it runs like this:
(§1)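 SRB growth assay; MCF7 and WI38 seeded 4000 cells/well, A549 2000 cells/well, attached overnight, then exposed to freshly made drug solutions (0.1 to 50 μM) for 96 h. Fixed with cold 10% TCA, stained with 0.4% SRB; absorbance at 540 nm as percent of untreated control, IC50 from mean absorbance.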

Assay [3] has as its system MCF7. The experiment in a line: Selectivity index, ratio of GI50 for human WI38 cells to GI50 for human MCF7 cells. It counts as functional.
The target of the next assay is Histone deacetylase 1 (Homo sapiens, UniProt Q13547). Briefly: Inhibition of human recombinant HDAC1 using Boc-lys(Ac)-AMC as substrate preincubated for 20 mins with substrate measured after 60 mins by fluorescence analysis.
Sequence of Histone deacetylase 1 (Q13547 whole entry): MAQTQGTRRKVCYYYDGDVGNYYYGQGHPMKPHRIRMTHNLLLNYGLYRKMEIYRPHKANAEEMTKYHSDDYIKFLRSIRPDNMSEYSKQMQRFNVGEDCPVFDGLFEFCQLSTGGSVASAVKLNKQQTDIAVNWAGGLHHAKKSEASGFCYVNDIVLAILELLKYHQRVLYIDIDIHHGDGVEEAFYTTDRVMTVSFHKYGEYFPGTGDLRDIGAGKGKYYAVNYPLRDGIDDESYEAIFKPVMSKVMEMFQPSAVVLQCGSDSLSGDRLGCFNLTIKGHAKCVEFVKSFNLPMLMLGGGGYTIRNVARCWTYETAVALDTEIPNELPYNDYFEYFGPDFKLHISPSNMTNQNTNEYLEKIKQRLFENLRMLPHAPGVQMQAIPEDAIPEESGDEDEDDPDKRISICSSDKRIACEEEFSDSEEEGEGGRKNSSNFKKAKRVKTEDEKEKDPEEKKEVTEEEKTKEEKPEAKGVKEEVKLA
For assay [4], the target named is T2, Histone deacetylase-like amidohydrolase (Alcaligenes sp. (strain DSM 11172) (Bordetella sp. (strain FB188))) (UniProt Q70I53).
T2 sequence (whole entry): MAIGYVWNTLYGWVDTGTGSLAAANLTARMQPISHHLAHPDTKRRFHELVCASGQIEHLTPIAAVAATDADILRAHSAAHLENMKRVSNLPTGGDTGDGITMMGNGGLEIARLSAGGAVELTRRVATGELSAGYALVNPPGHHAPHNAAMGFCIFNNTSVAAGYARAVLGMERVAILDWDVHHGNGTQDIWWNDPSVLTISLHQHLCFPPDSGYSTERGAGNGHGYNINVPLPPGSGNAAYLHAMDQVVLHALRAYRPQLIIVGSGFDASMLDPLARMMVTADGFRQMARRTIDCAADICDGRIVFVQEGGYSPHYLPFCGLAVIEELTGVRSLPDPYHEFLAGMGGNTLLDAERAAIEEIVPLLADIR
The experiment in a line: Inhibition of Bordetella sp. (strain FB188) N-terminus His-tagged HDAH expressed in Escherichia coli BL21 (DE3) up to 100 uM. The note with it: Alcaligenaceae bacterium FB188. In short, it runs like this: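 Recombinant N-terminal His6-tagged HDAH from Bordetella strain FB188, expressed in E. coli BL21, purified on zinc-loaded His-Trap column, eluted with 500 mM imidazole, dialyzed into assay buffer (>98% pure by SDS-PAGE). Tested directly against compounds; thiols generated in situ from disulfides with TCEP.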

Another assay deals with T3, Histone deacetylase 8 (Homo sapiens, UniProt Q9BY41).
T3 sequence (Q9BY41 whole entry): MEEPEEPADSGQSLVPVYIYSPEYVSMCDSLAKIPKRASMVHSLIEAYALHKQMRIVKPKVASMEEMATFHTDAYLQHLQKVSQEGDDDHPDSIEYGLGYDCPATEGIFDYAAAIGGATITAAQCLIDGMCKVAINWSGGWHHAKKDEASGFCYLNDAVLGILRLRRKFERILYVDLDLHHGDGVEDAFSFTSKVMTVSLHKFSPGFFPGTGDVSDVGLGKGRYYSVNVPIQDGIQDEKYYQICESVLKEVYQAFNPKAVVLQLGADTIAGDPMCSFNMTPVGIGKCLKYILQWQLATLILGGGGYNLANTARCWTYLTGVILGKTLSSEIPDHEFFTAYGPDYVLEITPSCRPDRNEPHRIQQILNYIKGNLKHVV
The experiment in a line: Inhibition of human recombinant HDAC8 using Boc-lys(Ac)-AMC as substrate preincubated for 20 mins with substrate measured after 60 mins by fluorescence analysis.

The test system of another assay is A549. Briefly: Growth inhibition of human A549 cells after 96 hrs by sulphorhodamine B assay. It counts as functional. The note with it: A549, 96 h. In short, it runs like this: as §1
On the technique in general: Sulforhodamine B stains cellular protein and so reports cell mass.

Each structure is given as a SMILES string. Calls of active or inactive are those of the source. How the calls were made is not given here.

One may read the IC50 as the concentration at which inhibition is half-maximal. What is called GI50 is the concentration at which growth is held to half of that of the control. In the case of `N/N=C(\Cc1ccc(O)c(Br)c1)C(=O)NCCS`, the IC50 in assay [1] was found to be 1 µM; at Histone deacetylase 1, 0.005 µM; on Histone deacetylase 8, 13 µM. For the same compound, the GI50 with MCF7 [2] was 3.42 µM; in the assay on A549 it was 33.4 µM. Further, the RatioGI50 in the assay with MCF7 [3] is 10. In addition, the inhibition result in assay [4] was “inactive”.
